Legend:
Cavia porcellus = test: The compound was tested in vivo for the inhibition of IgG1-mediated bronchoconstriction in guinea pig at 0.03 mg/kg administered perorally; assay type: functional; details: route oral; for ED50: read-out: ID50 (the source's name)
How it was run: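 Male Hartley guinea pigs, 8–12 per group, were passively sensitized ip with 1 mL IgG-like anti-ovalbumin antiserum. After 24 h they were urethane-anesthetized, ventilated and given gallamine. Compound was given orally 1 h before ovalbumin challenge (5 mg/kg iv). Konzett–Rössler overflow was read as % inhibition versus controls at 5 min after challenge.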

[1] = target: T1, Muscarinic acetylcholine receptor M1 (Rattus norvegicus) (UniProt P08482); test: The compound was tested in vitro for binding affinity Muscarinic acetylcholine receptor M1 from rat striatum, using [3H]quinuclidinyl benzilate as radioligand at 10 uM.
T1 sequence (whole entry): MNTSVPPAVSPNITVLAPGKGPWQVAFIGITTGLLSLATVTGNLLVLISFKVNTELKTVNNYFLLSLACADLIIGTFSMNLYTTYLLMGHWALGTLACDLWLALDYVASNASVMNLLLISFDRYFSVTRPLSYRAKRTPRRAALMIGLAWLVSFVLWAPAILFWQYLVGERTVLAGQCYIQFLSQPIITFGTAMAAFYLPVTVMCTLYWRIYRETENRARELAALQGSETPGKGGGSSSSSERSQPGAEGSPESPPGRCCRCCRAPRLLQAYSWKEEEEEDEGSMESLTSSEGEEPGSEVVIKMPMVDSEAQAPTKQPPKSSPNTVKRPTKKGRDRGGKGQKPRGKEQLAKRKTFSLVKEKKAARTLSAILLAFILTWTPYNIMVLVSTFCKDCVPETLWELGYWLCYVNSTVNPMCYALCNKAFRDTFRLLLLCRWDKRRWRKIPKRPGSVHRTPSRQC
How it was run: (§1)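 Rat striatum was homogenized in water and diluted to 200 volumes in 50 mM Na/K phosphate, pH 7.4. Tissue (5 mg wet weight) was incubated with 1.26 nM [3H]quinuclidinyl benzilate for 60 min at 37 °C. Nonspecific binding was defined with 1 μM unlabeled dexetimide. Bound ligand was collected by GF/B filtration with three ice-cold buffer washes and counted by scintillation.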

Rattus norvegicus [2] = test: The compound was tested in vivo for inhibitory effect on 48-h homologous passive cutaneous anaphylaxis (PCA) in rats administered perorally; assay type: functional; details: po
How it was run: (§2)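 Male Wistar rats, three per group, received intradermal anti-ovalbumin rat IgE serum (0.05 mL, 1:8 in saline) at two dorsal sites. After 48 h they were challenged iv with 1 mg ovalbumin plus 5 mg Evans blue. Compound was given orally 1 h before challenge. […] ED50 came from responders (>50% inhibition).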

Histamine H1 receptor [3] = target: T2, Histamine H1 receptor (Cavia porcellus, UniProt P31389); test: (§3) The compound was tested in vitro for binding affinity against histamine H1 receptor from guinea pig cerebellum, using [3H]pyrilamine as radioligand at 0.1 uM; assay type: tissue-based
T2 sequence (P31389 whole entry): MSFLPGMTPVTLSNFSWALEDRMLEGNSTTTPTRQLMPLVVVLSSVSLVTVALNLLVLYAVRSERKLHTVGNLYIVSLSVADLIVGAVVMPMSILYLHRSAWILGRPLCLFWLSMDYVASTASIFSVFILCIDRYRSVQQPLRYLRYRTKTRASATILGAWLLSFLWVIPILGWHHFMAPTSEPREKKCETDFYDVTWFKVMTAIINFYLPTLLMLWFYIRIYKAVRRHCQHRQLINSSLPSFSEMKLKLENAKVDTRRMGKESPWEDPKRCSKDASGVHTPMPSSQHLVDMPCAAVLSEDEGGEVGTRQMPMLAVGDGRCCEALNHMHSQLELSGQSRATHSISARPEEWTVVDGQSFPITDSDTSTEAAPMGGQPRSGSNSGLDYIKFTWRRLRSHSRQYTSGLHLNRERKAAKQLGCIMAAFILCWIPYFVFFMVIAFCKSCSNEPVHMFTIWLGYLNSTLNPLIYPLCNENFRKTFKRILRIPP
How it was run: (§4)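 Male Hartley guinea-pig cerebellum membranes (washed twice, 35000–35500g) in 50 mM Na/K phosphate, pH 7.5. Nonspecific binding was set with 1 μM astemizole. Bound ligand was collected by GF/C filtration with three ice-cold washes and counted by liquid scintillation.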

Histamine H1 receptor [4] = target: T2, Histamine H1 receptor; test: Binding affinity for histamine H1 receptor from guinea pig cerebellum, using [3H]pyrilamine as radioligand at 0.1 uM; assay type: tissue-based
How it was run: as §4, with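 “7.5. Tissue (10 mg wet weight) was incubated with 3.8 nM [3H]pyrilamine and 0.1 μM drug for 30 min at 25 °C.” for “7.5.”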

[5] = target: T1, Muscarinic acetylcholine receptor M1 (Rattus norvegicus); test: Binding affinity for Muscarinic acetylcholine receptor M1 from rat striatum, using [3H]quinuclidinyl benzilate as radioligand at 10 uM.
How it was run: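 Rat striatum was homogenized in water and diluted to 200 volumes in 50 mM Na/K phosphate, pH 7.4. Nonspecific binding was defined with 1 μM unlabeled dexetimide. Bound ligand was collected by GF/B filtration with three ice-cold buffer washes and counted by scintillation.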

Rattus norvegicus [6] = test: The compound at 1 uM was tested in vivo for inhibitory effect on 48-h homologous passive cutaneous anaphylaxis (PCA) in rats administered perorally; assay type: functional; details: in the assay text read “at 1 mg/kg” for “at 1 uM”; how it was run: as §2
[7] = target: Histamine H1 receptor (Cavia porcellus) (UniProt P31389); test: as §3; assay type: tissue-based
Histamine H1 receptor (Cavia porcellus), sequence (P31389 whole entry): as above
How it was run: as §4, with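 “7.5. Tissue (10 mg wet weight) was incubated with 3.8 nM [3H]pyrilamine and 0.1 μM drug for 30 min at 25 °C.” for “7.5.”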

[8] = target: T1, Muscarinic acetylcholine receptor M1 (Rattus norvegicus); test: The compound was tested in vitro for binding affinity against muscarinic acetylcholine Muscarinic acetylcholine receptor M1 from rat striatum, using [3H]quinuclidinyl benzilate as radioligand at 10 uM.; how it was run: as §1
Rattus norvegicus [9] = test: The compound at 10 uM was tested in vivo for inhibitory effect on 48-h homologous passive cutaneous anaphylaxis (PCA) in rats administered perorally; assay type: functional; details: in the assay text read “at 10 mg/kg” for “at 10 uM”; how it was run: as §2
Rattus norvegicus [10] = test: The compound at 1 mg/kg was tested in vivo for inhibitory effect on 48-h homologous passive cutaneous anaphylaxis (PCA) in rats administered perorally

| SMILES | Ki (Histamine H1 receptor [4]) [nM] | inhibition [5] [%] | ED50 (Cavia porcellus) [mg/kg] | ED50 (Rattus norvegicus [2]) [mg/kg] | inhibition in vivo at 0.03 mg/kg (Cavia porcellus) [%] | other results |
| --- | --- | --- | --- | --- | --- | --- |
| CN(C)CC/C=C1/c2ccccc2COc2ccc(CCC(=O)O)cc21 | – | – | 0.015 | 0.32 | – | inhibition [1]: 2%; Ki (Histamine H1 receptor [3]): 15 nM |
| CN(C)CC/C=C1\c2ccccc2COc2ccc(CCC(=O)O)cc21 | 4.2 | 5 | 0.0064 | 0.26 | – | – |
| CN(C)CCC/C=C1/c2ccccc2COc2ccc(CC(=O)O)cc21 | 4.6 | 2 | – | – | 60 | Inhibition (Rattus norvegicus [6]): 55% |
| CN(C)C/C=C1\c2ccccc2COc2ccc(CC(=O)O)cc21 | – | – | 0.018 | 0.077 | – | inhibition [1]: 1%; Ki (Histamine H1 receptor [3]): 11 nM |
| O=C(O)/C=C/C(=O)O.O=C(O)c1ccc2c(c1)/C(=C/CN1CCSCC1)c1ccccc1CO2 | – | – | – | – | – | inhibition [7]: 30%; inhibition [8]: 3%; Inhibition (Rattus norvegicus [9]): 24% |
| Cc1ccc2c(c1)/C(=C/CCN(C)C)c1ccccc1CO2.O=C(O)/C=C/C(=O)O | 0.13 | – | – | – | – | Inhibition (Rattus norvegicus [6]): 20% |
| CN(C)CC/C=C1/c2ccccc2COc2ccc(CCO)cc21 | – | 80 | – | 0.12 | – | Ki (Histamine H1 receptor [3]): 0.63 nM |
| CN(C)CC/C=C1/c2ccccc2COc2ccc(/C=C/C(=O)O)cc21.O=C(O)/C=C/C(=O)O | 29 | -1 | – | 1 | 1.1 | – |
| CN(C)CC/C=C(/c1ccccc1)c1cccc(C(=O)O)c1 | – | 4 | – | – | – | inhibition [7]: 10% |
| CC(C)O.O=C(O)c1ccc2c(c1)/C(=C\CCN1CCOCC1)c1ccccc1CO2 | – | – | – | – | -1 | inhibition [7]: 24%; inhibition [8]: -2%; Inhibition (Rattus norvegicus [6]): 74% |
| CN(C)CC/C=C1\c2ccccc2COc2ccc(CCO)cc21 | 0.48 | 72 | 0.0059 | 0.14 | – | – |
| O=C(O)/C=C/C(=O)O.O=C(O)c1ccc2c(c1)/C(=C/CN1CCOCC1)c1ccccc1CO2 | – | – | – | – | – | inhibition [7]: 19%; inhibition [8]: 2%; Inhibition (Rattus norvegicus [10]): 12% |
| CN1CCC(=C2c3ccccc3CC(=O)c3sccc32)CC1 [KETOTIFEN] | – | 55 | 0.009 | 4.8 | – | – |
| CN1CCN(C/C=C2\c3ccccc3COc3ccc(CC(=O)O)cc32)CC1.O=C(O)/C=C/C(=O)O | – | – | – | – | – | inhibition [7]: 29%; inhibition [8]: 3%; Inhibition (Rattus norvegicus [6]): 44% |
| CN1CCN(C/C=C2\c3ccccc3COc3ccc(C(=O)O)cc32)CC1.O=C(O)/C=C/C(=O)O | – | – | – | – | – | inhibition [7]: 0%; inhibition [8]: 2%; Inhibition (Rattus norvegicus [10]): 10% |
| CN(C)CCSC1c2ccccc2COc2ccc(C(=O)O)cc21.Cl (configuration not stated) | 14 | – | 0.029 | 0.92 | – | inhibition [8]: 7% |

Further lines, with some results ahead:

| Ki (Histamine H1 receptor [4]) [nM] | inhibition [5] [%] | SMILES | ED50 (Cavia porcellus) [mg/kg] | ED50 (Rattus norvegicus [2]) [mg/kg] | inhibition in vivo at 0.03 mg/kg (Cavia porcellus) [%] | other results |
| --- | --- | --- | --- | --- | --- | --- |
| – | 2 | CN(C)CCC/C=C1/c2ccccc2COc2ccc(C(=O)O)cc21 | – | 1.2 | 11 | Ki (Histamine H1 receptor [3]): 5.8 nM |
| 12 | -2 | CN(C)C/C=C1\c2ccccc2COc2ccc(C(=O)O)cc21.O=C(O)/C=C/C(=O)O | – | – | 28 | Inhibition (Rattus norvegicus [10]): 19% |
| 4.2 | 5 | CN(C)CC/C=C1\c2ccccc2COc2ccc(C(=O)O)cc21.O=C(O)/C=C/C(=O)O | 0.021 | 0.74 | – | – |
| 6.3 | 12 | CN(C)CCC/C=C1\c2ccccc2COc2ccc(C(=O)O)cc21 | – | 1.2 | 1.4 | – |
| 5.2 | -1 | CN(C)CC/C=C1\c2ccccc2COc2ccc(CC(=O)O)cc21 | 0.0041 | 0.021 | – | – |
| 24 | -1 | CN(C)CC/C=C1/c2ccccc2COc2cc(C(=O)O)ccc21 | – | – | – | Inhibition (Rattus norvegicus [10]): 19% |
| 20 | 1 | CN(C)CC/C=C1/c2ccccc2COc2ccc(C(=O)O)cc21 | 0.053 | 0.25 | – | – |
| 16 | 3 | CN(C)CC/C=C1/c2ccccc2COc2ccc(CC(=O)O)cc21.Cl [OLOPATADINE HYDROCHLORIDE] | 0.03 | 0.049 | – | – |
| 10 | 3 | CCN(CC)CC/C=C1/c2ccccc2COc2ccc(C(=O)O)cc21.O=C(O)/C=C/C(=O)O | – | 0.12 | 19 | – |
| 5 | 3 | O=C(O)/C=C/C(=O)O.O=C(O)c1ccc2c(c1)/C(=C\CCN1CCCC1)c1ccccc1CO2 | – | – | 8.7 | Inhibition (Rattus norvegicus [9]): 53% |
| 7.6 | 27 | O=C(O)c1ccc2c(c1)/C(=C\CCN1CCSCC1)c1ccccc1CO2 | – | – | 27 | Inhibition (Rattus norvegicus [6]): 60% |

— ChEMBL document CHEMBL1126065, “Synthesis and antiallergic activity of 11-(aminoalkylidene)-6,11-dihydrodibenz[b,e]oxepin derivatives” (J Med Chem, 1992)
